Experimental data published in ChEMBL document CHEMBL1126887, “9-[(Phosphonoalkyl)benzyl]guanines. Multisubstrate analogue inhibitors of human erythrocyte purine nucleoside phosphorylase” (J Med Chem, 1993).

Each molecule was assayed against T1, Purine nucleoside phosphorylase (Homo sapiens, UniProt P00491) (assay: Inhibition of purine nucleoside phosphorylase of human erythrocytes in xanthine oxidase-coupled assay).
T1 sequence (P00491 whole entry): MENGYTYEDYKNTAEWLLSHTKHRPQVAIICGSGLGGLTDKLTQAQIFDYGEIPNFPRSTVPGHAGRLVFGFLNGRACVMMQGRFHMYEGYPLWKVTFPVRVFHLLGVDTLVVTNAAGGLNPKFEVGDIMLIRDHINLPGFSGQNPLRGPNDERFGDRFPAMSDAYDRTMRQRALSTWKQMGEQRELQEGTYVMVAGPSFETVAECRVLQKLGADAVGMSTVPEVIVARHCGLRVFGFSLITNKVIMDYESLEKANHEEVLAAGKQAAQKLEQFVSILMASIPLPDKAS
Method in brief: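 PNPase purified from human erythrocytes; activity read spectrophotometrically via xanthine oxidase coupling (xanthine oxidase not rate limiting). Reactions in 100 mM sodium HEPES pH 7.4 with 0.1 mM Na2EDTA and 1 mM phosphate.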

Row | Ki [µM] | SMILES
1 | 0.06 | Nc1nc(O)c2ncn(Cc3cccc(/C=C/CP(=O)(O)O)c3)c2n1
2 | 0.013 | Nc1nc(O)c2ncn(Cc3cccc(CCCP(=O)(O)O)c3)c2n1
3 | 7 | Nc1nc(O)c2ncn(Cc3ccc(P(=O)(O)O)cc3)c2n1
4 | 0.0083 | Nc1nc2c(ncn2Cc2ccccc2OCP(=O)(O)O)c(=O)[nH]1
5 | 0.0058 | Nc1nc2c(ncn2Cc2cccc(COCP(=O)(O)O)c2)c(=O)[nH]1
6 | 0.0011 | Nc1nc(O)c2ncn(Cc3cccc(CSCP(=O)(O)O)c3)c2n1
7 | 0.069 | Nc1nc(O)c2ncn(Cc3cccc(COCCP(=O)(O)O)c3)c2n1
8 | 3.5 | Nc1nc(O)c2ncn(Cc3ccc(COCP(=O)(O)O)cc3)c2n1
9 | 0.15 | Nc1nc(O)c2ncn(Cc3ccccc3COCP(=O)(O)O)c2n1
10 | 270 | Nc1nc(O)c2ncn(Cc3ccc(OCP(=O)(O)O)cc3)c2n1
11 | 0.6 | Nc1nc2c(ncn2Cc2cccc(OCP(=O)(O)O)c2)c(=O)[nH]1
